# In the library only some 3.9% were active in any assay of this set; here they are far more common.
# CHRM1 agonist – human M1 muscarinic receptor agonists, primary screen, Fluo-8 calcium fluorescence, CHO-K1 cells, HTS | Muscarinic acetylcholine receptor M1 (Homo sapiens), P11229 | CHO-K1 hM1, agonist mode; 0% DMSO, 100% acetylcholine EC100 | activation, % at 3 µM | 0.33% of 360,000 active | AID 588814, 2011;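 active means activation above the run's mean compound activation plus 3 SD, cut at about 16% in these data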;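 further: peak over basal fluorescence ratio within a 140 s kinetic read after compound addition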
# Target sequence (P11229 whole entry, looked up): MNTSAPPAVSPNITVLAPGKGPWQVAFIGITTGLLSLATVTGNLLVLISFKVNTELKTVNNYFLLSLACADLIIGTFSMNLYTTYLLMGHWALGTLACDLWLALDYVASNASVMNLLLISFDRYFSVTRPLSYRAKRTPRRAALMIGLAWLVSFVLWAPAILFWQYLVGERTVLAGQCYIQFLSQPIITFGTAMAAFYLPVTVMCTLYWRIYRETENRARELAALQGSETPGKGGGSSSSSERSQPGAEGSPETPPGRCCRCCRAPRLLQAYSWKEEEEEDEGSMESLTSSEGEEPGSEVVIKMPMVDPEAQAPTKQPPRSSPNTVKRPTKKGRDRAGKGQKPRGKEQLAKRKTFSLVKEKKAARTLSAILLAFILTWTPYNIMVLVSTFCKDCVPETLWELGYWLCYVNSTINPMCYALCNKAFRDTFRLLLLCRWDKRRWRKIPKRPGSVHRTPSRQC
# TAAR1 antag – human TAAR1 antagonists, primary screen, Fluo-8 calcium fluorescence, CHO RD-HGA16 cells; AID 624466, 2012; 1.5% of 360,000 active; inhibition, % at 3 µM; antagonist;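 active means inhibition above a per-plate cutoff, the mean inhibition of test compounds on that plate plus 3 SD, cut at about 49% in these data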
#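 Material: RD-HGA16 CHO cells with stable hTAAR1 and Gα16; Dosing: single nominal final test compound concentration of 3 µM; Schedule: seeding 17-24 h prior, 75-min 37 °C, 30-min RT dye loading; Detection: kinetic Fluo-8 calcium fluorescence measurement; Measure: % inhibition from peak post-agonist over basal fluorescence ratio; Benchmarks: vehicle and agonist controls.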
# CHRM1 antagonist – human M1 muscarinic receptor antagonists, primary screen, CHO-K1 cells, Fluo-8 calcium fluorescence, 1536-well; CHO-K1 hM1, ACh EC80 antagonist; inhibition, % at 3 µM; 1.3% of 360,000 active; AID 588852, 2011;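 active means percent inhibition above its own plate's cutoff, namely the mean of that plate's compound wells plus 3 SD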;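 further: peak over basal fluorescence ratio during 140 s after agonist addition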
# m5-HT2A agonist – mouse Htr2a agonists via beta-arrestin recruitment, primary screen, cell-based, luminescence. 0.66% of 360,000 active. 5-hydroxytryptamine receptor 2A (Mus musculus), P35363. CHO-K1 mHTR2A beta-arrestin complementation; percent of 30 µM serotonin response. activation, % at 7.6 µM;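 active means activation above a run cutoff, the mean activation of all tested compounds plus 3 SD, cut at about 14% in these data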
# M1 PAM – human M1 muscarinic receptor positive allosteric modulators, primary screen, CHO-K1 cells, Fluo-8 calcium fluorescence, 1536-well | Muscarinic acetylcholine receptor M1 (Homo sapiens), P11229 | CHO-K1 hM1, ACh EC20; 0% = ACh EC20, 100% = maximal ACh | activation, % at 3 µM | 0.088% of 360,000 active | AID 588819, 2011; in the data active means activation above about 19%, passing the limit was not always enough
# TAAR1 agonist – human TAAR1 agonists, primary screen, Fluo-8 calcium fluorescence, CHO RD-HGA16 cells; Trace amine-associated receptor 1 (Homo sapiens), Q96RJ0; vehicle wells 0%, saturating PEA agonist 100%; activation, % at 3 µM; 0.99% of 360,000 active;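 active means activation above the mean activation of all test compounds in the run plus 3 SD, cut at about 38% in these data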
#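 Signal – calcium-sensitive Fluo-8 signal, excitation 470-495, emission 515-575 nm · System – RD-HGA16 (CHO) cells co-expressing Gα16 and hTAAR1 · Incubation – 17-24 h seeding, 75 min 37 °C dye, 30 min RT · Compound dosing – 3 µM single concentration · Repeats – no replicates (n 1)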
# A number is an active result; n = inactive; x = no result shown; ! = not confirmed by another sample.
SMILES,CHRM1 agonist,TAAR1 antag,CHRM1 antagonist,m5-HT2A agonist,M1 PAM,TAAR1 agonist
CC1(C(=O)Nc2ccc3c(c2)OCO3)CCN1C(=O)Cc1ccc(-c2ccccc2)cc1 (stereo not drawn),n,n,38,n,n,n
OCCCC1CCCN(Cc2cn[nH]c2-c2ccc(F)cc2F)C1 (stereo not drawn),n,n,n,n,n,n
CCOC(=O)N1CCN(C(=O)CNC(=O)c2nn(-c3ccc(OC)c(OC)c3)c(=O)c3ccccc23)CC1,n,n,n,n,n,n
COc1cc(/C=C/C(=O)OCC(=O)N2c3ccccc3NC(=O)C2(C)C)cc(OC)c1OC,n,64.4,33.5,n,n,n
COc1ccc(NS(=O)(=O)c2ccc(N3CCOCC3)c(N)c2)cc1,n,n,31,n,n,n
CCc1nc2nc(C)c(NS(=O)(=O)c3ccc(CC(C)C)cc3)c(=O)n2[nH]1,n,n,n,n,n,n
Cc1nn(C(C)C(=O)NCCc2ccco2)c(=O)c2nn(-c3ccccc3)c(C)c12 (stereo not drawn),n,n,n,n,30.7,n
COc1ccc(Cl)cc1Nc1cc(C)nc2nc(C)nn12,n,n,n,n,n,n
O=C1CSC2(C(=O)N3CCCc4cccc2c43)N1c1cccc(C(F)(F)F)c1 (stereo not drawn),n,x,89,n,n,x
O=C(Nc1ccccc1)c1nc[nH]c1C(=O)NCCNC(=O)c1[nH]cnc1C(=O)Nc1ccccc1,n,56,25,n,n,n
CC(=O)c1cccc(NC(=O)c2ccc(NC(=O)CCS(=O)(=O)c3cccs3)cc2)c1,n,51.5,n,n,n,n
COCCOc1cc(NCc2ccccc2)c2ncn(C(C)C)c2c1,n,n,n,n,n,n
CCCCN(C(=O)C1CC(=O)N(c2ccc(OC)cc2OC)C1)c1c(N)n(CC(C)C)c(=O)[nH]c1=O (stereo not drawn),n,n,n,n,n,n
Cc1cc2oc3ccc(NCCCN4CCOCC4)cc3c(=O)c2cc1C,n,n,n,n,n,n
Cc1cc(C)c2nc(N3CCCC(C(=O)NCCCN4CCOCC4)C3)sc2c1 (stereo not drawn),n,n,n,n,n,n
COc1ccc(NS(=O)(=O)c2cc3c(cc2C)N(C)CCO3)cc1,n,n,32,n,n,n
CN1CCN(C(=O)N2c3ccccc3C=Cc3ccccc32)CC1,n,n,93.6,n,n,n
CCC(C(=O)N1CCN(c2ncccn2)CC1)c1ccccc1 (stereo not drawn),n,n,27,n,n,n
CN1CCC2(CC1)N=C(c1ccc(F)cc1)C(=S)N2C(=O)c1ccc(C(C)(C)C)cc1,n,n,48.8,n,n,n
CN1CCN(Cc2cn[nH]c2-c2ccc(F)cc2F)[C@@H](c2ccccc2)C1,46,n,21,n,n,n
C=C(C)c1cccc(C(C)(C)NC(=O)N2CCN(CC)CC2)c1,n,n,n,n,n,n
CCCCC(O)(CCN1CCOCC1)c1ccc(Cl)cc1 (stereo not drawn),n,x,87.2,n,n,x
CN(C)CCC(=O)C(Cc1ccccc1)c1ccccc1 (stereo not drawn),n,n,73,n,n,n
CC1C(=O)N(Cc2cn(CCC3OCCCO3)nn2)CCS(=O)(=O)N1Cc1ccc(-c2ccc(Cl)c(Cl)c2)cc1 (stereo not drawn),n,69,31,n,n,n
CN(CC(=O)Nc1ccccc1Cl)C(=O)COC(=O)c1ccccc1[N+](=O)[O-],n,x,n,n,n,x
SMILES,CHRM1 agonist,TAAR1 antag,CHRM1 antagonist,m5-HT2A agonist,M1 PAM,TAAR1 agonist
C[C@@H]1CCC2[C@](C)(CO)[C@@H](O)CC[C@]2(C)[C@@]12C[C@](CO)(CC(=O)O)CO2 (stereo partly drawn),n,n,n,n,n,n
O=C(NCc1ccccc1)c1cc(-c2ccncc2)nc2ccccc12,n,n,n,n,n,n
Cc1cc(C)c(NN=c2c(=O)c3ccccc3c2=O)c(C)c1,n,n,34.5,n,n,n
CCOC(=O)CN1C(=O)S/C(=C/C=C/c2ccc(N(C)C)cc2)C1=O,n,n,n,n,n,45.5
CCn1c(CC(C)C)n[nH]c1=S,n,n,n,n,n,n
O=C(Nc1ccc(Nc2ccccc2)cc1)c1ccc(Cl)c([N+](=O)[O-])c1,n,51,32,n,n,n
Nc1ccc(CC(N)c2csc(Nc3cc(Oc4ccccc4)ncn3)n2)cc1 (stereo not drawn),n,n,n,n,n,n
Fc1ccc(N2CCN(Cc3cn[nH]c3-c3ccccc3)CC2)cc1,n,n,n,n,n,n
CCCCn1c(N)c(N(CC)C(=O)C2COc3ccccc3O2)c(=O)[nH]c1=O (stereo not drawn),n,n,n,n,n,n
O=C(CSCC(=O)NCc1ccco1)NCc1ccco1,n,n,n,n,n,n
O=C1c2cccc3cccc(c23)C(=O)N1CC1CCN(CC(O)COc2ccc3ccccc3c2)CC1 (stereo not drawn),n,n,47,n,n,n
O=C(COC(=O)c1ccc([N+](=O)[O-])cc1)Nc1ccccc1C(=O)NC1CC1,n,n,n,n,n,n
Cc1onc(-c2c(Cl)cccc2Cl)c1C(=O)N=C(N)N1CC(C)OC(C)C1 (stereo not drawn),n,n,n,n,n,n
O=C(Nc1cccc(C(F)(F)F)c1)c1ccc(-c2ccc(F)c(F)c2)c2ccoc12,n,n,n,n,n,n
CCCn1c(=O)n(C)c(=O)c2c(SC(C)C(=O)NCC3CCCO3)nc(CC(C)C)nc21 (stereo not drawn),n,n,n,n,n,n
CSc1ccccc1C(=O)NC1CCCc2ccccc21 (stereo not drawn),n,n,n,n,n,n
O=C(Nc1nnc(C(F)(F)F)s1)c1ccc(Br)s1,n,n,28.4,n,n,n
O=C(Nc1cccc(/C=C/c2ccccn2)c1)c1ccc(-n2cncn2)cc1,n,x,31.0,n,n,x
O=C(CSc1nc(=O)n(CCCN2CCOCC2)c2c1CCC2)Nc1ccc(F)cc1,n,n,n,n,n,n
CN1CCCC(CC2Oc3ccccc3Sc3ccccc32)C1 (stereo not drawn),n,n,99,n,n,n
CCC(Oc1ccccc1)C(=O)NCCCN1CCOCC1 (stereo not drawn),n,n,n,n,n,n
O=C1OC(c2ccccc2)(N(Nc2ccccc2)c2ccccc2)c2ccccc21 (stereo not drawn),n,n,n,n,n,n
CC(=O)c1c(C)[nH]c(C(=O)OCC(=O)Nc2cccc(S(=O)(=O)N(C)C)c2)c1C,n,n,n,n,n,n
CCC(C)c1c(O)nc(SCC(=O)N2CCCCC2)[nH]c1=O (stereo not drawn),n,n,n,n,n,n
Cn1c(N)c(C(=O)COC(=O)C2(c3ccc(Cl)cc3)CCCC2)c(=O)n(C)c1=O,n,n,n,n,n,n
C=CC[C@H](CC(=O)N[C@H](CO)Cc1ccccc1)C(=O)N[C@@H](COC(=O)[C@H](CC=C)CC(=O)OC(C)(C)C)Cc1c[nH]c2ccccc12,n,60,n,n,n,n
Cc1ccc(NC(=O)c2ccc(Cl)c(N3C(=O)C=CC3=O)c2)cc1,n,56,n,n,n,66
CN1CCc2nc3ccc(Cl)cc3c(-c3ccccc3Cl)c2C1,n,n,93,n,n,n
CC[N+](CC)(CC#Cc1ccccc1)CC#Cc1ccccc1,n,n,42,n,n,n
O=C(NCc1ccccc1Cl)c1ccc(Cn2cc(C(F)(F)F)ccc2=O)cc1,n,n,n,n,n,n
